KCNK9 inh – blocks the human KCNK9 two-pore domain potassium channel; AID 488922; B-score at 10 µM; HEK293 KCNK9, FluxOR thallium flux fluorescence; hits give low values; 310,000 tested, 1.2% active; Q9NPC2;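 active = ratio B-score over 3 SD below the library mean, with starting fluorescence within 5 SD of its mean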;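 also: negative B-score means less thallium flux so channel inhibition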
KCNK3 inh – human KCNK3 channel inhibition, primary screen | CHO-KCNK3 thallium flux, FluxOR fluorescence; hits give low values | 340,000 tested, 0.84% active | B-score at 10 µM | AID 602410 | O14649;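 active = B-score under library mean minus 4 SD, starting fluorescence ratio at most library mean plus 5 SD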;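 also: more negative B-score means stronger inhibition of thallium flux through KCNK3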
hERG rescue – hERG (human) protection from proarrhythmic block. CHO-hERG, FluxOR thallium flux, dofetilide IC70 present. activation (rescue from dofetilide block), less the hit threshold, % at 10 µM. 310,000 tested, 0.51% active;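 active = activation above the mean of controls blocked by dofetilide plus 5 SD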;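 also: thallium influx through hERG after potassium depolarization seen as dye fluorescence rise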
Kir21 block – Kir2.1 (mouse) channel inhibition. HEK293-Kir2.1, FluxOR thallium flux fluorescence; hits give low values. B-score at 10 µM. 310,000 tested, 0.85% active;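 active = fluorescence ratio B-score at or below minus 3 SD of library scores, with starting-brightness B-score within 2 SD, cut at about -4.2 in these data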;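 also: channel flux triggered by added potassium and thallium sulfate stimulus; B-score of peak minus minimum fluorescence over baseline after thallium stimulus; more negative B-score means stronger Kir2.1 block with less thallium influx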
Target sequence (P35561 whole entry, looked up): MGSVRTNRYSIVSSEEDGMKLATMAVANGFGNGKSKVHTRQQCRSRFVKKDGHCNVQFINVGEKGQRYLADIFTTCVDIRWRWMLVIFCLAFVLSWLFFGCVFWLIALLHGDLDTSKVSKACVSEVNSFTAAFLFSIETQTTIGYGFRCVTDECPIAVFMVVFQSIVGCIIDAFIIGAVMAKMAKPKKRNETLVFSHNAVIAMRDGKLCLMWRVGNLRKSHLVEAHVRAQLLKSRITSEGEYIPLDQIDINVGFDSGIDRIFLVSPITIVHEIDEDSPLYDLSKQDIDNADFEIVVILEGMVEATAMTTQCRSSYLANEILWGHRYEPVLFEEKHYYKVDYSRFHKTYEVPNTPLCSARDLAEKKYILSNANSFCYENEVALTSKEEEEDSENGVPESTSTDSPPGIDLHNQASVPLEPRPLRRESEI
KCNQ1 block – blocks the human KCNQ1 potassium channel; CHO-K1 KCNQ1, FluxOR thallium flux fluorescence; hits give high values; P51787; 310,000 tested, 1.3% active; B-score at 10 µM;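 active = compounds whose thallium flux B-score, printed positive for inhibition, exceeds three library SD while starting fluorescence stays within three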;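 also: channel opened by potassium depolarization with thallium stimulus after 20 min compound exposure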
KCNQ1 act – potentiates or activates the human KCNQ1 potassium channel; P51787; CHO-K1 KCNQ1, thallium flux FluxOR fluorescence; hits give high values; B-score at 10 µM; 310,000 tested, 0.35% active;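 active = fluorescence ratio B-score, a plate-corrected score, at least three library SD, with initial intensity B-score within 5 SD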
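Assay system: stable KCNQ1 CHO-K1 line; medium: assay buffer, equal DMSO in all wells; timing: 90 min dye loading and 20 min compound exposure, both at room temperature; technique: kinetic FluxOR thallium fluorescence, 10-s 1-Hz baseline, 110-s post-stimulus read; read-out basis: B score of baseline-normalized fluorescence ratio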
Hits are given with their value; – = inactive; · = no result given. Shown are actives, neighbours in structure and some others; about 3.7% of the full set was active somewhere.

SMILES	KCNK9 inh	KCNK3 inh	hERG rescue	Kir21 block	KCNQ1 block	KCNQ1 act
O=S(=O)(c1ccccc1)N1CCN(c2ncnc3scc(-c4ccccc4)c23)CC1	–	–	–	–	–	–
O=C(O)c1ccc(N2CC3CC(C2)c2cccc(=O)n2C3)c(NC(=S)Nc2ccc(Br)cc2)c1 (configuration not stated)	–	–	–	–	6	–
c1ccc(CCCCN2C(Nc3ccccc3)=NC[C@@H]2Cc2ccccc2)cc1	·	–	·	·	·	·
Cn1cc(S(=O)(=O)N2CCCC2)cc1C(=O)O	·	–	·	·	·	·
COc1ccc(CNC2CCSc3ccccc32)cc1OC (configuration not stated)	–	–	–	–	–	–
CC(=O)N(\C=C/C=C/C=C1\Sc2ccccc2C1=O)c1ccccc1	–	–	–	–	7	–
CCOC(=O)c1ccc(Nc2nc(-c3cccnc3)nc3ccccc23)cc1	-7.06	–	–	–	–	–
CCOC(=O)c1cc(CC)sc1NC(=O)Cc1ccsc1	–	-9.01	–	–	–	–
CN(C(=O)COc1ccccc1C(=O)NCCOc1ccccc1)c1ccccc1	–	–	–	-7.5	–	–
Cc1cc(=O)n2c(n1)NC(Nc1cccc(C)c1C)=NC2c1ccccc1 (configuration not stated)	–	–	–	–	–	–
CCOc1ccc(S(=O)(=O)Oc2ccc3ccccc3c2)cc1	–	–	–	–	6	–
Cc1nc(SCC(=O)NCC2CCCO2)c2c(C)c(C)sc2n1 (configuration not stated)	·	–	·	·	·	·
O=c1c2ccccc2[nH]c(=S)n1Cc1ccccc1	–	–	–	–	–	–
COc1ccc(C2(c3ccc(OC)cc3)NC(=O)N(CC(=O)NC3CCS(=O)(=O)C3)C2=O)cc1 (configuration not stated)	·	–	·	·	·	·
COC(=O)c1sccc1NC(=S)NCc1ccc(Cl)cc1	–	–	14	–	–	–
Cc1noc(C)c1NC(=O)N(C)C[C@@H]1Oc2ccc(NC(=O)Cc3cn(C)c4ccccc34)cc2CC(=O)N([C@H](C)CO)C[C@@H]1C	·	–	·	·	·	·
CC(=O)NCCOC(=O)Nc1sc(=S)n(C)c1C	–	–	–	–	8	–
CCOC(=O)C[C@H]1c2cc(F)ccc2S(=O)(=O)N1c1ccccc1	–	–	–	-5	–	–
Cn1c(CC(=O)Nc2ccccc2Cl)nnc1SCC(=O)NC1=NCCS1	–	–	–	–	–	–
CCCCCCn1nc(C(=O)N(CCOC)c2c(N)n(CCCC)c(=O)[nH]c2=O)c2ccccc2c1=O	–	–	–	–	–	–
COC(=O)c1cc(C)sc1NC(=O)CN1CCN(C(=O)c2ccco2)CC1	–	–	–	–	–	–
O=C(CSc1nc2ccccc2c(=O)n1CCCN1CCOCC1)Nc1ccccc1OC(F)F	·	–	·	·	·	·
CCN(CC(=O)NCc1ccc(Cl)cc1)C(=O)CSc1ccc(F)cc1	–	–	–	-4.47	–	–
COC(=O)COc1ccc(S(=O)(=O)Nc2ccc3c(c2)OCO3)cc1	–	–	–	–	–	–
CCCc1ccc(C2C3=C(CC(C)(C)CC3=O)NC3=C2C(=O)c2ccccc23)cc1 (configuration not stated)	–	–	–	–	9	–
SMILES	KCNK9 inh	KCNK3 inh	hERG rescue	Kir21 block	KCNQ1 block	KCNQ1 act
O=C(Cn1c(CO)nc2ccccc21)NCCc1ccccc1	–	–	7.3	–	–	–
COc1ccc(-c2c[n+]3c4n2CCCCC4=C(c2ccc(Br)cc2)C3)cc1	–	–	–	–	11	–
Cc1ccc(NC(=O)COc2ccccc2C(=O)NCCN(C)C)cc1	–	·	6.9	–	–	–
CC(C)C(c1nnnn1Cc1ccccc1)N(Cc1ccco1)Cc1cccs1 (configuration not stated)	–	–	–	–	–	–
O=C(N/N=C/c1cc(Cl)cc(Cl)c1O)c1ccncc1	–	–	–	–	7	–
COc1ccccc1C(=O)Nc1ccc2[nH]ncc2c1	–	–	–	–	–	9
O=C(O)c1ccc(-n2c(-c3ccc(Br)cc3)n[nH]c2=S)cc1	–	–	–	–	–	–
Cc1ccc(NC(=O)c2cc(C)nc3ccccc23)c(C)c1	–	–	–	–	–	–
CC(=O)Nc1nc(-c2cccs2)cs1	–	–	–	–	–	–
CC(CCc1ccccc1)NC(=O)CNc1cccc([N+](=O)[O-])c1 (configuration not stated)	–	–	–	-4.7	–	–
N=c1n(CCO)c2ccccc2n1CCOc1ccc(Cl)cc1Cl	–	–	–	-4.4	–	–
CC(C)Oc1ccc(C(=O)Nc2cccc3cccnc23)cc1	-6.8	–	–	–	–	–
CCCCCCCCCCCCN1[C@@H](CC(=O)OC)c2cc(C(F)(F)F)ccc2S1(=O)=O	–	–	–	–	–	–
CCOC(=O)C(=O)Nc1ncc(Cl)s1	–	–	–	–	–	–
O=C(CCc1ccccc1)NNC(=O)c1cc(Cl)ccc1O	–	–	–	–	–	–
c1csc(-c2nc3c4ccccc4c4ccccc4c3[nH]2)c1	–	-10	–	–	–	–
CCOc1ccc(S(=O)(=O)NC(C)C(=O)NCc2cccnc2)cc1 (configuration not stated)	–	–	–	–	–	–
CCOC(=O)c1cc(CC)sc1NC(=O)CCC(=O)O	–	–	–	–	–	–
COc1ccc(CCNC(=O)CSc2ccc3ccccc3c2)cc1OC	–	–	–	-6.9	–	–
CCN(CC)CCn1c(N)cc(=O)[nH]c1=O	–	–	–	–	–	–
Cc1ccc(Cn2ccc(NC(=O)c3cc(-c4ccc(Cl)cc4)on3)n2)cc1	–	–	–	–	–	–
Cc1ccc2nc(/C(C#N)=C\c3ccc(N4CCOCC4)o3)[nH]c2c1	–	–	–	–	6	–
Cc1ccc(N2CC(C(=O)Nc3ncc([N+](=O)[O-])s3)CC2=O)cc1 (configuration not stated)	–	–	–	–	6	–
CN1CCN(C2=Cc3ccccc3Sc3cc(F)ccc32)CC1	–	–	–	-8.4	–	–
C=CCn1c(NCc2ccc(OC)cc2O)nc2ccccc21	–	–	–	–	–	–
COc1ccc(CNCC(O)(c2ccccc2)c2ccc(F)cc2)cc1 (configuration not stated)	–	–	–	-7	–	–
N#Cc1c(NC(=O)COC(=O)c2nccnc2N)sc2c1CCCC2	–	–	–	–	–	–
CCOc1ccc(S(=O)(=O)NC(C)C)cc1C(N)=O	–	–	–	–	–	–
CNC(=O)CN(c1cccc2ccccc12)S(C)(=O)=O	–	–	7.0	–	–	–
O=C(CNc1c(Br)cc(Br)cc1Br)NN=C1CCCCC1	–	·	–	–	–	–
